How the values were obtained:
Mus musculus [1] = assay: Tumor uptake in C3H mice bearing RIF tumors, determined by in vivo reflectance spectroscopy following 5.0 umol/kg administration.; assay type: functional
How it was run: (§1)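 Photosensitizer given iv at 5.0 µmol/kg to C3H mice bearing RIF tumors, anesthetized with ketamine xylazine ip. Scattered-light spectrum from tissue was recorded before and after injection. The in vivo drug absorption was taken as the ratio of post- to pre-injection spectra. Tumor and skin were compared at 24 h postinjection.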

Mus musculus [2] = assay: Skin uptake in C3H mice bearing RIF tumors, determined by in vivo reflectance spectroscopy following 5.0 umol/kg administration.; assay type: functional; how it was run: as §1
[3] = Partition coefficient (logP); assay type: physicochemical; conditions: octanol/water
[4] = Tumor and skin uptake ratio of the compound; assay type: functional
How it was run: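 C3H mice bearing RIF tumors, anesthetized with ketamine xylazine ip; photosensitizer given iv at 5.0 µmol/kg. Uptake measured by in vivo reflectance spectroscopy: light scattered by tissue recorded before and after injection, and drug absorption taken as the postinjection/preinjection spectral ratio. Tumor versus skin uptake compared at 24 h postinjection.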

Row | Structure (SMILES) | Tumor uptake (Mus musculus [1]) | Skin uptake (Mus musculus [2]) | logP [3] | Ratio [4] | logP ([3]; read-out: logP)
1 | CCCCCCCCCCCCN1C(=O)c2c3nc(cc4nc(cc5[nH]c(cc6[nH]c2c(c6C)C1=O)c(CC)c5C)C(C(C)OC)=C4C)[C@@H](C)[C@@H]3CCC(=O)OC (stereo not given in full) | 15.48 µM | 5.8 µM | 10.88 | 2.67 | –
2 | CCCCCCCCCCCCOC(C)C1=C(C)c2cc3nc(c4c5[nH]c(cc6[nH]c(cc1n2)c(C)c6CC)c(C)c5C(=O)N(CCCCCC)C4=O)[C@@H](CCC(=O)OC)[C@@H]3C (stereo not given in full) | 9.4 µM | 4.3 µM | – | 2.19 | –
3 | CCCCCCCCCCCCOC(C)C1=C(C)c2cc3nc(c4c5[nH]c(cc6[nH]c(cc1n2)c(C)c6CC)c(C)c5C(=O)N(C)C4=O)[C@@H](CCC(=O)OC)[C@@H]3C (stereo not given in full) | 6.21 µM | 1.74 µM | 10.73 | 3.57 | –
4 | CCCCCCN1C(=O)c2c3nc(cc4nc(cc5[nH]c(cc6[nH]c2c(c6C)C1=O)c(CC)c5C)C(C(C)OC)=C4C)[C@@H](C)[C@@H]3CCC(=O)OC (stereo not given in full) | 10.1 µM | 4.5 µM | – | 2.24 | 7.82
5 | CCCCCCCCCCOC(C)C1=C(C)c2cc3nc(c4c5[nH]c(cc6[nH]c(cc1n2)c(C)c6CC)c(C)c5C(=O)N(CCC)C4=O)[C@@H](CCC(=O)OC)[C@@H]3C (stereo not given in full) | 10.26 µM | 4.28 µM | 10.68 | 2.4 | –
6 | CCCCCCCN1C(=O)c2c3nc(cc4nc(cc5[nH]c(cc6[nH]c2c(c6C)C1=O)c(CC)c5C)C(C(C)OCCCCCC)=C4C)[C@@H](C)[C@@H]3CCC(=O)OC (stereo not given in full) | 8.04 µM | 2.95 µM | 10.83 | 2.73 | –
7 | CCCCCCCOC(C)C1=C(C)c2cc3nc(c4c5[nH]c(cc6[nH]c(cc1n2)c(C)c6CC)c(C)c5C(=O)N(CCCCCC)C4=O)[C@@H](CCC(=O)OC)[C@@H]3C (stereo not given in full) | 8.2 µM | 2.6 µM | – | 3.15 | –
8 | CCCCCCCCCCOC(C)C1=C(C)c2cc3nc(c4c5[nH]c(cc6[nH]c(cc1n2)c(C)c6CC)c(C)c5C(=O)N(CCCCCCCCCC)C4=O)[C@@H](CCC(=O)OC)[C@@H]3C (stereo not given in full) | 5.56 µM | 1.73 µM | – | 3.21 | –
9 | CCCCCCN1C(=O)c2c3nc(cc4nc(cc5[nH]c(cc6[nH]c2c(c6C)C1=O)c(CC)c5C)C(C(C)OCCC)=C4C)[C@@H](C)[C@@H]3CCC(=O)OC (stereo not given in full) | 13.8 µM | 6.29 µM | – | 2.19 | 8.79
10 | CCCCCCCCCCCCN1C(=O)c2c3nc(cc4nc(cc5[nH]c(cc6[nH]c2c(c6C)C1=O)c(CC)c5C)C(C(C)OCCCCCC)=C4C)[C@@H](C)[C@@H]3CCC(=O)OC (stereo not given in full) | 4.77 µM | 2 µM | – | 2.39 | –
11 | CCCCCCOC(C)C1=C(C)c2cc3nc(c4c5[nH]c(cc6[nH]c(cc1n2)c(C)c6CC)c(C)c5C(=O)N(C)C4=O)[C@@H](CCC(=O)OC)[C@@H]3C (stereo not given in full) | 6.42 µM | 1.78 µM | – | 3.61 | 7.67
12 | CCCCCCCCCCN1C(=O)c2c3nc(cc4nc(cc5[nH]c(cc6[nH]c2c(c6C)C1=O)c(CC)c5C)C(C(C)OCCCCCC)=C4C)[C@@H](C)[C@@H]3CCC(=O)OC (stereo not given in full) | 5.18 µM | 1.8 µM | – | 2.88 | –
13 | CCCOC(C)C1=C(C)c2cc3nc(c4c5[nH]c(cc6[nH]c(cc1n2)c(C)c6CC)c(C)c5C(=O)N(CCC)C4=O)[C@@H](CCC(=O)OC)[C@@H]3C (stereo not given in full) | 10.5 µM | 4.8 µM | – | 2.19 | 7.26
14 | CCCCCCCCCCN1C(=O)c2c3nc(cc4nc(cc5[nH]c(cc6[nH]c2c(c6C)C1=O)c(CC)c5C)C(C(C)OCCC)=C4C)[C@@H](C)[C@@H]3CCC(=O)OC (stereo not given in full) | 11.5 µM | 6.09 µM | 10.83 | 1.89 | –
15 | CCCCCCOC(C)C1=C(C)c2cc3nc(c4c5[nH]c(cc6[nH]c(cc1n2)c(C)c6CC)c(C)c5C(=O)N(CCC)C4=O)[C@@H](CCC(=O)OC)[C@@H]3C (stereo not given in full) | 4.95 µM | 1.48 µM | – | 3.34 | 8.79
16 | CCCCCCCCCOC(C)C1=C(C)c2cc3nc(c4c5[nH]c(cc6[nH]c(cc1n2)c(C)c6CC)c(C)c5C(=O)N(CCCCCC)C4=O)[C@@H](CCC(=O)OC)[C@@H]3C (stereo not given in full) | 10.7 µM | 3.54 µM | 11.85 | 3.02 | –
17 | CCCCCCCCCCCCOC(C)C1=C(C)c2cc3nc(c4c5[nH]c(cc6[nH]c(cc1n2)c(C)c6CC)c(C)c5C(=O)N(CCCCCCCCCCCC)C4=O)[C@@H](CCC(=O)OC)[C@@H]3C (stereo not given in full) | 5.04 µM | 2.7 µM | – | 1.87 | –
18 | CCc1c(C)c2cc3[nH]c(cc4nc(c5c6nc(cc1[nH]2)C(C)=C6C(=O)N(C)C5=O)[C@@H](CCC(=O)OC)[C@@H]4C)c(C)c3C(C)OC (stereo not given in full) | 0.3 µM | 0.1 µM | – | 2.87 | 5.32
19 | CCCCCCOC(C)C1=C(C)c2cc3nc(c4c5[nH]c(cc6[nH]c(cc1n2)c(C)c6CC)c(C)c5C(=O)N(CCCCCC)C4=O)[C@@H](CCC(=O)OC)[C@@H]3C (stereo not given in full) | 7.3 µM | 2.3 µM | 10.32 | 3.17 | –
